Paper PMC3055681 (Neuropsychopharmacology : official publication of the …, 2010)
Entries after “also recorded” stand apart in the source; their conditions may differ. Read-outs that look alike come from different tables or passages of the source.

Experiments:
human α3β4 nAChRs [1] = molecular target: T1, human α3β4 nAChRs (Homo sapiens, UniProt P30926+P32297); conditions: ref Rollema et al., 2007; cited from earlier work
rats consuming ethanol = conditions: 1 and 2 mg/kg; ref Steensland et al., 2007; cited from earlier work
[2] = in vivo; ref Obach et al., 2006; Shaffer et al., 2009; cited from earlier work
α4β2 nAChRs = conditions: ref Glick et al., 2000; cited from earlier work
human α4β2 nAChRs = human α4β2 nAChRs (Homo sapiens, UniProt P17787+P43681); type: cell-based
Chain of human α4β2 nAChRs (P43681 29-627 limits assumed): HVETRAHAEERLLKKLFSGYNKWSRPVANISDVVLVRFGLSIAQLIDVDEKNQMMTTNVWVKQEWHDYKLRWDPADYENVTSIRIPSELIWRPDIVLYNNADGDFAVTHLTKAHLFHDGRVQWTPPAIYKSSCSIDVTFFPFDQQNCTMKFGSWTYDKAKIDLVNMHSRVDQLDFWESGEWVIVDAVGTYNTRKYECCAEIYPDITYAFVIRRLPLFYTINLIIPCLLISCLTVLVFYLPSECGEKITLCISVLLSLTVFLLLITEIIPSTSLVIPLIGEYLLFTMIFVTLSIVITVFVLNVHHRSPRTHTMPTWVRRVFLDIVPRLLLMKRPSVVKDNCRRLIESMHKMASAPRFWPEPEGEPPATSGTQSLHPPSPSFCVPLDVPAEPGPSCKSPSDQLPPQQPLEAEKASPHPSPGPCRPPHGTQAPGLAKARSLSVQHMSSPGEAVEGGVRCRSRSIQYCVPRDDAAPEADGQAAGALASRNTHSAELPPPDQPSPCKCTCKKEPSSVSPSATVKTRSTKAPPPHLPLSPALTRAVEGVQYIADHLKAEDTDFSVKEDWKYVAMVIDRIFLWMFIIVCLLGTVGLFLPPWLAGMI
Chain of human α4β2 nAChRs (P17787 26-502): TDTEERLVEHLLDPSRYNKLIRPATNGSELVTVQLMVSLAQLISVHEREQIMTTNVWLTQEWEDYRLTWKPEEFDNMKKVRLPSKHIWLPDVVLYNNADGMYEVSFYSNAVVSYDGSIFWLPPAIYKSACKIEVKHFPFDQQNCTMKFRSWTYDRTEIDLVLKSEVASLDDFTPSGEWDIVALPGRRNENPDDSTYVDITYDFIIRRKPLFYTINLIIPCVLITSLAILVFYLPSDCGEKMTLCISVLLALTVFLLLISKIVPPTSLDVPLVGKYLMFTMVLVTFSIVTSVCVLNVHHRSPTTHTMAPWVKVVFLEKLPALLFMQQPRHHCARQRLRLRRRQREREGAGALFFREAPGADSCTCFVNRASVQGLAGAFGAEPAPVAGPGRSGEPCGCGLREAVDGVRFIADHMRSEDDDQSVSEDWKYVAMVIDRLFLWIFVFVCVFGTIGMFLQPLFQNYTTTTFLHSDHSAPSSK
How it was run: (§1)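 HEK293 lines stably transfected with human α3β4 or α4β2 nAChRs. Cells were loaded in growth medium with Calcium Green-1 (2 µM final) mixed 1:1 with 20% pluronic F-127, then read on FLIPR (ex 488, em 516 nm). Agonism was a single compound addition compared with 100 µM ACh. Inhibition used 2 min pretreatment then 30 µM ACh, with ΔF taken relative to vehicle-pretreated wells. Runs were in quadruplicate, with EC50/IC50 from concentration curves.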

[3] = Rat pharmacokinetics, unbound brain concentrations; type: in vivo, Sprague-Dawley rats
How it was run: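 Sprague-Dawley rats were dosed s.c. at 1, 5 or 10 mg/kg. Unbound brain concentration (Cb,u) was estimated over time using an LC-MS/MS assay combined with tissue binding, with values in nM and n = 2 per time point.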

[4] = tested on: rats self-administering 10% ethanol; test: Repeated; type: in vivo
How it was run: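 Rats trained on FR3 10% ethanol self-administration reached stable baseline and were randomised to drug or saline. Test compound (10 mg/kg s.c.) or saline was given 30 min before each session on 5 consecutive days, with lever presses recorded daily. Post-treatment baseline was taken 24 h after the last dose. The day after a cage change (day 3) was excluded. Analysis was two-way ANOVA with Newman–Keuls (n = 6–7).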

[5] = tested on: Wistar rats consuming 20% ethanol; test: Intermittent access 20% ethanol two-bottle-choice drinking paradigm; type: in vivo
How it was run: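 Individually housed rats on a reversed 12-h light cycle had intermittent access to 20% (v/v) ethanol versus water in a two-bottle choice. Once baseline drinking was stable, test compound or saline was given s.c. 30 min before bottles were presented. Injections were 7 days apart in a Latin square, each rat serving as its own control. Intake (g/kg) and preference were measured at 30 min, 6 h and 24 h. Analysis was repeated-measures ANOVA with Newman–Keuls.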

[6] = tested on: Wistar rats self-administering 10% ethanol; test: Operant self-administration of 10% ethanol; type: in vivo; conditions: 10 mg/kg s.c., 30 minutes before session
How it was run: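 Wistar rats were trained on FR3 (0.1 ml reward), 30 min daily sessions Mon–Fri, to press for 10% (v/v) ethanol. Test compound or saline was given s.c. either 30 min or 2 h before the session, depending on compound. Injections were 7 days apart in a Latin square, with the normal schedule between them. Active lever presses were analysed by repeated-measures ANOVA with Newman–Keuls (n = 8–13).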

α6/4β4 nAChRs = α6/4β4 nAChRs (Homo sapiens, UniProt P30926+P43681+Q15825); test: Binding affinity for α6/4β4 nAChRs; conditions: ratio of binding affinities
Chain of α6/4β4 nAChRs (Q15825 26-239): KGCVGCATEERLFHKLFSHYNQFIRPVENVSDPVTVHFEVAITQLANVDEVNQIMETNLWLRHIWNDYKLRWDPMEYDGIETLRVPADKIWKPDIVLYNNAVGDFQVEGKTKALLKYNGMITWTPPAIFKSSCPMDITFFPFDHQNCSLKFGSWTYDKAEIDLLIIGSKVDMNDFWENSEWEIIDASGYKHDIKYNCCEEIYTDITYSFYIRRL
Chain of α6/4β4 nAChRs (P43681 241-627): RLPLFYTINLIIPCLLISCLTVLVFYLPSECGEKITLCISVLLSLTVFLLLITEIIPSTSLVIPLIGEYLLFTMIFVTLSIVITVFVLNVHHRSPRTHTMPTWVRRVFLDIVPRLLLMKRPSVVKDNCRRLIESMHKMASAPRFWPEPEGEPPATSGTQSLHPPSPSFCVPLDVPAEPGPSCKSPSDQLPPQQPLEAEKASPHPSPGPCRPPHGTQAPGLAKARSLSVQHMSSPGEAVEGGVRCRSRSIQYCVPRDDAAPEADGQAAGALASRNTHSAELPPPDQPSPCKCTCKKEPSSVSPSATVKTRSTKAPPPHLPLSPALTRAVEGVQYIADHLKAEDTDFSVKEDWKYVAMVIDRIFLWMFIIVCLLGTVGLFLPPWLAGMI
Chain of α6/4β4 nAChRs (P30926 22-498): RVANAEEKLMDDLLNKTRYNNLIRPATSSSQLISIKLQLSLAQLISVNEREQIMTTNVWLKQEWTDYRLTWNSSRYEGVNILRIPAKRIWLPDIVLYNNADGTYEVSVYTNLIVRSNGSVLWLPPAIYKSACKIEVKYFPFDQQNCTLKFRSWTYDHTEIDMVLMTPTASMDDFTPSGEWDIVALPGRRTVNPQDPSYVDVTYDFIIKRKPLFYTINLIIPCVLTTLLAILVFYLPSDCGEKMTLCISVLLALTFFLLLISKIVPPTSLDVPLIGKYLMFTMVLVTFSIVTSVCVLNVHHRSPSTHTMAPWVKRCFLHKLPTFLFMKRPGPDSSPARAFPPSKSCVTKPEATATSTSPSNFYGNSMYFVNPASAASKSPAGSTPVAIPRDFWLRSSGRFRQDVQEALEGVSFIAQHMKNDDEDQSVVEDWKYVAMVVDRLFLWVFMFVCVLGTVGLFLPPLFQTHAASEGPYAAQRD

humans = conditions: cited from earlier work
human α3β4 nAChRs [7] = molecular target: T1, human α3β4 nAChRs; type: cell-based
How it was run: as §1

[8] = oral administration, ref Shaffer et al., 2009, cited from earlier work
[9] = male, Sprague-Dawley, rat, brain (unbound), subcutaneous, 10 mg/kg
[10] = clinically tested as a smoking cessation aid, ref Pfizer, data on file

T1 sequence (P32297 32-505): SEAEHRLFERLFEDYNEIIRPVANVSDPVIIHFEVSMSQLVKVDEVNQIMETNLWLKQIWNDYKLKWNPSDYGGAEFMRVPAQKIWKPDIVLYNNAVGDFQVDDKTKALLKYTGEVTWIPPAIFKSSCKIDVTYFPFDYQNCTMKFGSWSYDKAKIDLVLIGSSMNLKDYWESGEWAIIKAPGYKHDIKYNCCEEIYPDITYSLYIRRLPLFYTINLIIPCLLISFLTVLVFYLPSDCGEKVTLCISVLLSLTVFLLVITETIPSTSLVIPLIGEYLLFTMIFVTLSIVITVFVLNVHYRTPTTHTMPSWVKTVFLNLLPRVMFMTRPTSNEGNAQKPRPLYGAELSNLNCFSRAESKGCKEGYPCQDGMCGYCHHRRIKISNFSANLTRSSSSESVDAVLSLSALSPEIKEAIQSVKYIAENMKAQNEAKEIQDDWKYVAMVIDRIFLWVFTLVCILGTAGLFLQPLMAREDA
T1 sequence (P30926 22-498): as the sequence (P30926 22-498) above

Compound: c1cnc2cc3c(cc2n1)[C@@H]1CNC[C@H]3C1 [Varenicline]
- Activation Efficacy (% vs ACh) (human α3β4 nAChRs [1]): 93.5 ± 1.4 (5) % vs ACh
- ethanol intake (rats consuming ethanol): significantly reduce ethanol intake
- active metabolites [2]: not formed in vivo

Compound: COCC[C@H]1CC2CN3CCc4c([nH]c5ccccc45)[C@](C(=O)OC)(C2)[C@H]13 [18-MC, 18-methoxycoronaridine]
- effect at α4β2 nAChRs (α4β2 nAChRs): no effect

Compound: FC(F)(F)c1ccc2c(c1)[C@@H]1CNC[C@H]2C1 [CP-601932, (1S,5R)-2,3,4,5-tetrahydro-7-(trifluoromethyl)-1,5-methano-1H-3-benzazepine]
- EC50 (human α4β2 nAChRs): > 30000 nM
- IC50 (human α4β2 nAChRs): 114 ± 29 nM
- Activation of α4β2 nAChRs (Ca2+ fluorescence) (human α4β2 nAChRs; α4β2): no measurable change in Ca2+-fluoresence
- maximal unbound brain concentration Cb,u ([3]; 10 mg/kg s.c., at 30 minutes): 710 nM
- concentration at 5 h [3, 9]: 530 nM
- concentration at 24 h [3, 9]: 85 nM
- rebound in active lever presses after end of chronic treatment ([4]; 10 mg/kg s.c. for 5 days, compared to baseline): no rebound increase in active lever presses
- active lever presses for 10% ethanol vs vehicle ([4]; 10 mg/kg s.c. once per day for 5 consecutive days, 30 minutes before session): decreased active lever presses
- ethanol consumption vs vehicle ([5]; 5 mg/kg s.c., at 30 minutes): significantly decreased high voluntary ethanol consumption
- ethanol consumption vs vehicle ([5]; 10 mg/kg s.c., 6 h and 24 h time points): decreased ethanol consumption
- ethanol consumption vs vehicle ([5]; 10 mg/kg s.c., at 30 minutes): significantly decreased high voluntary ethanol consumption
- preference for ethanol over water vs vehicle ([5]; highest dose (10 mg/kg s.c.), all time points): decreased the preference for ethanol over water
- active lever presses for 10% ethanol vs vehicle [6]: significantly decreased the number of presses on the active lever
- fold higher affinity for α3β4 than for α6/4β4 nAChRs (α6/4β4 nAChRs): at least 10 fold
- side effects indicative of ganglion blocking effects (humans; clinical trial as potential smoking cessation aid): did not show side effects indicative of ganglion blocking effects
- abstinence rate (humans; [10]): moderate two-fold increase in abstinence rate that was not statistically significant
- tolerability / safety in humans (humans; [10]): safe in humans; also recorded: generally well tolerated
- EC50 (human α3β4 nAChRs [7]; Activation EC50, α3β4, vs 100 μM ACh): 2920 ± 320 nM
- IC50 (human α3β4 nAChRs [7]; IC50 for inhibition of α3β4 nAChRs, range given in text for both compounds): 100 to 300 nM
- IC50 (human α3β4 nAChRs [7]; Inhibition IC50, α3β4, 2 min pre-application, 30 μM ACh challenge): 257 ± 41 nM
- brain penetration ([8]; rats): extensive brain penetration
- absorption [8]: well absorbed
- half-life [8]: long half-life
- active metabolites [2]: not formed in vivo
